Experimental data from ChEMBL document CHEMBL4831496, “Noncovalent EGFR T790M/L858R inhibitors based on diphenylpyrimidine scaffold: Design, synthesis, and bioactivity evaluation for the treatment of NSCLC” (Eur J Med Chem, 2021).
Activity calls are given as the source filed them. The calls are words filed in the database; no cut-off is given here.

Key:
[1] = molecular target: Epidermal growth factor receptor (Homo sapiens, UniProt P00533); experiment: Inhibition of wild type EGFR (unknown origin) measured after 60 mins by ADP-Glo kinase based luminescence assay
NCI-H1975 [2] = experiment: Antiproliferative activity against human NCI-H1975 cells harboring EGFR L858R/T790M mutant assessed as reduction in cell viability incubated for 72 hrs by CCK8 assay; type: functional, cell-based; settings: NCI-H1975, 72 h
How it was run: (§1)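 Cells kept as monolayers at 37 °C, 5% CO2, seeded 3000-4000/well for 12 h, then exposed to compounds for 72 h. CCK-8 added for 1-2 h at 37 °C, absorbance read at 450 nm. Each dose run in triplicate, experiment repeated at least three times. IC50 taken from dose-response curves.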

A-431 = experiment: Cytotoxicity against human A-431 cells harboring wild type EGFR assessed as reduction in cell viability incubated for 72 hrs by CCK8 assay; type: cell-based; settings: A-431, 72 h; how it was run: as §1
A549 = experiment: Antiproliferative activity against human A549 cells harboring KRAS G12S mutant assessed as reduction in cell viability incubated for 72 hrs by CCK8 assay; type: functional, cell-based; settings: A549, 72 h; how it was run: as §1
[3] = Cytotoxicity against human HBE cells assessed as reduction in cell viability incubated for 72 hrs by CCK8 assay; type: cell-based; how it was run: as §1
ASPC1 = experiment: Antiproliferative activity against human ASPC1 cells assessed as reduction in cell viability incubated for 72 hrs by CCK8 assay; type: functional, cell-based; settings: ASPC1, 72 h; how it was run: as §1
NCI-H1975 [4] = experiment: Antimigratory activity against human NCI-H1975 cells assessed as narrowing of scratch width at 0.5 to 2 uM incubated for 24 to 48 hrs by scratch wound healing assay based fluorescence microscopic analysis; type: functional, cell-based; settings: dose 0.5-2 µM, time 24-48 hrs
How it was run: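 H1975 monolayers cultured 48 h at 37 °C, then scratched and washed with PBS. Cells treated at […] and imaged by fluorescence microscope at 0, 24 and 48 h, with an untreated negative control.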

NCI-H1975 [5] = experiment: Induction of morphological changes in human NCI-H1975 cells assessed as increase in fusiform and sickle cell type abnormal cells at 0.5 to 2 uM incubated for 48 hrs by DAPI staining based fluorescence microscopic analysis; type: functional; settings: dose 0.5-2 µM
How it was run: (§2)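 H1975 cells seeded at about 2 × 10⁵/well for 12 h, then treated. Cells fixed in 10% formaldehyde for 10 min, stained with DAPI for 10 min at room temperature and examined by fluorescence microscopy. Cell shape was also viewed under natural light.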

NCI-H1975 [6] = experiment: Induction of morphological changes in human NCI-H1975 cells assessed as nuclear fragmentation at 0.5 to 2 uM incubated for 48 hrs under natural light by DAPI staining based fluorescence microscopic analysis; type: functional, cell-based; settings: dose 0.5-2 µM; how it was run: as §2
NCI-H1975 [7] = experiment: Induction of apoptosis in human NCI-H1975 cells assessed as viable cells at 0.125 uM incubated for 48 hrs by AnnexinV/FITC and propidium iodide staining based flow cytometry analysis (reference value: 94.9%); type: functional; settings: read-out: Activity
NCI-H1975 [8] = experiment: Induction of apoptosis in human NCI-H1975 cells assessed as early apoptotic cells at 0.125 uM incubated for 48 hrs by AnnexinV/FITC and propidium iodide staining based flow cytometry analysis (reference value: 1.39%); type: functional
NCI-H1975 [9] = experiment: Induction of apoptosis in human NCI-H1975 cells assessed as necrotic cells at 0.125 uM incubated for 48 hrs by AnnexinV/FITC and propidium iodide staining based flow cytometry analysis (reference value: 2.99%); type: functional
NCI-H1975 [10] = experiment: Induction of apoptosis in human NCI-H1975 cells assessed as viable cells at 0.5 uM incubated for 48 hrs by AnnexinV/FITC and propidium iodide staining based flow cytometry analysis (reference value: 94.9%); type: functional; settings: read-out: Activity
NCI-H1975 [11] = experiment: Induction of apoptosis in human NCI-H1975 cells assessed as early apoptotic cells at 0.5 uM incubated for 48 hrs by AnnexinV/FITC and propidium iodide staining based flow cytometry analysis (reference value: 1.39%); type: functional
NCI-H1975 [12] = experiment: Induction of apoptosis in human NCI-H1975 cells assessed as necrotic cells at 0.5 uM incubated for 48 hrs by AnnexinV/FITC and propidium iodide staining based flow cytometry analysis (reference value: 2.99%); type: functional
NCI-H1975 [13] = experiment: Induction of apoptosis in human NCI-H1975 cells assessed as viable cells at 2 uM incubated for 48 hrs by AnnexinV/FITC and propidium iodide staining based flow cytometry analysis (reference value: 94.9%); type: functional; settings: read-out: Activity
NCI-H1975 [14] = experiment: Induction of cell cycle arrest in human NCI-H1975 cells assessed as accumulation of cells at G0/G1 phase at 0.125 uM incubated for 48 hrs by propidium iodide staining based flow cytometry analysis (reference value: 58.05%); type: functional
NCI-H1975 [15] = experiment: Induction of cell cycle arrest in human NCI-H1975 cells assessed as accumulation of cells at S phase at 0.125 uM incubated for 48 hrs by propidium iodide staining based flow cytometry analysis (reference value: 11.72%); type: functional
NCI-H1975 [16] = experiment: Induction of cell cycle arrest in human NCI-H1975 cells assessed as accumulation of cells at G2/M phase at 0.125 uM incubated for 48 hrs by propidium iodide staining based flow cytometry analysis (reference value: 30.23%); type: functional
NCI-H1975 [17] = experiment: Induction of cell cycle arrest in human NCI-H1975 cells assessed as accumulation of cells at G0/G1 phase at 0.5 uM incubated for 48 hrs by propidium iodide staining based flow cytometry analysis (reference value: 58.05%); type: functional
NCI-H1975 [18] = experiment: Induction of cell cycle arrest in human NCI-H1975 cells assessed as accumulation of cells at G2/M phase at 0.5 uM incubated for 48 hrs by propidium iodide staining based flow cytometry analysis (reference value: 30.23%); type: functional
NCI-H1975 [19] = experiment: Induction of cell cycle arrest in human NCI-H1975 cells assessed as accumulation of cells at G2/M phase at 2 uM incubated for 48 hrs by propidium iodide staining based flow cytometry analysis (reference value: 30.23%); type: functional
[20] = AUC (0 to t) in Sprague-Dawley rat at 25 mg/kg, iv measured for 24 hrs by LC-MS/MS analysis; type: ADME, organism-based; design: dose 25 mg/kg, time 24 hrs; settings: in vivo
How it was run: (§3)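 Male Sprague-Dawley rats (200 ± 20 g), acclimatised 1 week at 25 ± 2 °C, 50-60% RH; six rats given 25 mg/kg by tail vein. Retro-orbital blood into heparin at 10, 20, 40 min and 1, 2, 3, 4, 6, 8, 12, 24 h. Plasma ethyl acetate-extracted and quantified by LC-MS/MS, transition m/z 485.3/452.3.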

[21] = MRT (0 to t) in Sprague-Dawley rat at 25 mg/kg, iv measured for 24 hrs by LC-MS/MS analysis; type: ADME, organism-based; settings: in vivo; how it was run: as §3
[22] = Elimination half life in Sprague-Dawley rat at 25 mg/kg, iv measured for 24 hrs by LC-MS/MS analysis; type: ADME, organism-based; settings: in vivo, read-out: beta t1/2 (converted); how it was run: as §3
[23] = Clearance in Sprague-Dawley rat at 25 mg/kg, iv measured for 24 hrs by LC-MS/MS analysis; type: ADME, organism-based; settings: in vivo; how it was run: as §3
Homo sapiens = organism: Homo sapiens; experiment: Selectivity index, ratio of IC50 for wild type EGFR (unknown origin) to IC50 for EGFR L858R/T790M double mutant (unknown origin)
[24] = Selectivity index, ratio of IC50 for human A-431 cells harboring wild type EGFR (unknown origin) to IC50 for human NCI-H1975 cells harboring EGFR L858R/T790M mutant

Chain of Epidermal growth factor receptor (P00533 whole entry): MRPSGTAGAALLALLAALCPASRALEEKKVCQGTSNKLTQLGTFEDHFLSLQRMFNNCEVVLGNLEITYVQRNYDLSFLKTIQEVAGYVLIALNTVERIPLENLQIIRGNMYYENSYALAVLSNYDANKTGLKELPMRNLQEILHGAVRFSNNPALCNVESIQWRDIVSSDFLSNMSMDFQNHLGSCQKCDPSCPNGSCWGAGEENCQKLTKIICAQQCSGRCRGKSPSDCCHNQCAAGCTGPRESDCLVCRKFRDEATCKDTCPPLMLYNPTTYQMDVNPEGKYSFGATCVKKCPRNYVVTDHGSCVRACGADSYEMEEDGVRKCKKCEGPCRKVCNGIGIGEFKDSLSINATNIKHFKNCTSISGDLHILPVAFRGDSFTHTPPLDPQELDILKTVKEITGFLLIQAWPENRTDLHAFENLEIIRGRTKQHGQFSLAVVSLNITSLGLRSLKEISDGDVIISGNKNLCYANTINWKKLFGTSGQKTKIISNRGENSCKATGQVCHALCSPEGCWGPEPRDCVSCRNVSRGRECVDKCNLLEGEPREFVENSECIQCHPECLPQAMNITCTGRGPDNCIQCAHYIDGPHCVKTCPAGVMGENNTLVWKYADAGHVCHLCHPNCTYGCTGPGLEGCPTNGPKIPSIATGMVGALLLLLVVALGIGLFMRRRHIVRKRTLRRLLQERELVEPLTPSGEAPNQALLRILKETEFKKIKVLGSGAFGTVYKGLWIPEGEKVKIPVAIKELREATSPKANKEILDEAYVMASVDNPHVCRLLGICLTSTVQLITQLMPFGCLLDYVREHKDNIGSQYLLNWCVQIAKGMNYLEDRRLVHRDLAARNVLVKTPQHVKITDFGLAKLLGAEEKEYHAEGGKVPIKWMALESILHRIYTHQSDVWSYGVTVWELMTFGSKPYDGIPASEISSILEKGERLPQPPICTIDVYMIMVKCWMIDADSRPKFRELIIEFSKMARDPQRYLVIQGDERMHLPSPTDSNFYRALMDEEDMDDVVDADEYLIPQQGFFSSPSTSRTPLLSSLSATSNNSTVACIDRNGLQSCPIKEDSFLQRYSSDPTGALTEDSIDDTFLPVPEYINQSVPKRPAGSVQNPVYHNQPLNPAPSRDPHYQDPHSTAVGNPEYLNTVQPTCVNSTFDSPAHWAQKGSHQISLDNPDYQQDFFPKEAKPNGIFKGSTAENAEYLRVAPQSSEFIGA

IC50 [1]: 0.0477 µM
IC50 (NCI-H1975 [2]): 0.0978 µM
IC50 (A549): 0.0977 µM
IC50 (ASPC1): 0.169 µM
AUC(0-t) at 24 h [20]: 37600 ng·h/mL
MRT last at 24 h [21]: 8.2 h
half-life [22]: 9.51 h
clearance [23]: 9.23 mL/min/kg
Ratio IC50 (Homo sapiens): 43.4
SMILES: O=C(NO)c1ccccc1Nc1nc(Nc2ccc(OCCN3CCOCC3)cc2)ncc1Cl
IC50 (A-431): 1.07 µM
IC50 [3]: 23.6 µM
Activity (NCI-H1975 [4]): Active
Activity (NCI-H1975 [5]): Active
Activity (NCI-H1975 [6]): Active
viability at 0.125 µM (NCI-H1975 [7]): 95.7%
Activity (NCI-H1975 [8]): 4%
Activity (NCI-H1975 [9]): 0.01%
viability at 0.5 µM (NCI-H1975 [10]): 83.8%
Activity (NCI-H1975 [11]): 15.53%
Activity (NCI-H1975 [12]): 0.07%
viability at 2 µM (NCI-H1975 [13]): 8.63%
Activity (NCI-H1975 [14]): 20.25%
Activity (NCI-H1975 [15]): 15.08%
Activity (NCI-H1975 [16]): 64.66%
Activity (NCI-H1975 [17]): 19.16%
Activity (NCI-H1975 [18]): 70.99%
Activity (NCI-H1975 [19]): 31.9%
Ratio IC50 [24]: 10.9
